Experimental data taken from ChEMBL document CHEMBL1125903, “New derivatives of kanamycin B obtained by modifications and substitutions in position 6". 1. Synthesis and microbiological evaluation” (1991).
≈ marks a conversion by molar mass, not a printed value.

Legend:
Klebsiella pneumoniae = experiment: Minimum inhibitory concentration measured against Klebsiella pneumoniae (ATCC 13883); assay type: functional
Method in brief: (§1)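 Agar dilution MIC on Mueller-Hinton agar supplemented with CaCl2 and MgCl2 (NCCLS standards), 2-fold dilutions. Compounds tested as sulfate salts dissolved in sterile water; values expressed in mg/L of free base, with base content determined by 1H NMR. Spots of 10^4-10^5 CFU applied by multipoint inoculator. Growth read visually after 24 h at 37 °C.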

Klebsiella aerogenes = experiment: Minimum inhibitory concentration measured against Enterobacter aerogenes (ATCC 13048); assay type: functional; method in brief: as §1
Escherichia coli = experiment: Minimum inhibitory concentration measured against Escherichia coli (ATCC 25922); assay type: functional; method in brief: as §1
Staphylococcus aureus = experiment: Minimum inhibitory concentration measured against Staphylococcus aureus (ATCC 25923); assay type: functional; method in brief: as §1
Bacillus subtilis = experiment: Minimum inhibitory concentration measured against Bacillus subtilis (ATCC 6633); assay type: functional; method in brief: as §1
Pseudomonas aeruginosa = experiment: Minimum inhibitory concentration measured against Pseudomonas aeruginosa (NCTC 10701); assay type: functional; method in brief: as §1
Enterobacter cloacae = experiment: Minimum inhibitory concentration measured against Enterobacter cloacae (ATCC 23355); assay type: functional; method in brief: as §1
Salmonella typhimurium = experiment: Minimum inhibitory concentration measured against Salmonella Typhimurium (ATCC 14028); assay type: functional, Salmonella enterica subsp. enterica serovar Typhimurium; settings: Salmonella enterica; method in brief: as §1
Serratia marcescens [1] = experiment: Minimum inhibitory concentration measured against Serratia marcescens (ATCC 8100); assay type: functional; method in brief: as §1
[2] = system: Staphylococcus epidermidis; experiment: Minimum inhibitory concentration measured against Staphylococcus epidermidis (ATCC 12228); assay type: functional; method in brief: as §1
Citrobacter freundii = experiment: Minimum inhibitory concentration measured against Citrobacter freundii (ATCC 8090); assay type: functional; method in brief: as §1
Proteus vulgaris = experiment: Minimum inhibitory concentration measured against Proteus vulgaris (ATCC 13315); assay type: functional; method in brief: as §1
Enterococcus faecalis = experiment: Minimum inhibitory concentration measured against […] faecalis (ATCC 19431); assay type: functional; method in brief: as §1
Serratia marcescens [3] = experiment: Minimum inhibitory concentration measured against CDC 87457 strain; assay type: functional; method in brief: as §1

| SMILES | MIC (Klebsiella pneumoniae) [µg/mL] | MIC (Klebsiella aerogenes) [µg/mL] | MIC (Escherichia coli) [µg/mL] | MIC (Staphylococcus aureus) [µg/mL] | MIC (Bacillus subtilis) [µg/mL] | MIC (Pseudomonas aeruginosa) [µg/mL] | MIC (Enterobacter cloacae) [µg/mL] | MIC (Salmonella typhimurium) [µg/mL] | MIC (Serratia marcescens [1]) [µg/mL] | MIC [2] [µg/mL] | MIC (Citrobacter freundii) [µg/mL] | MIC (Proteus vulgaris) [µg/mL] | MIC (Enterococcus faecalis) [µg/mL] | MIC (Serratia marcescens [3]) [µg/mL] |
| --- | --- | --- | --- | --- | --- | --- | --- | --- | --- | --- | --- | --- | --- | --- |
| CCCSCC1OC(OC2C(NC(=O)OC(C)(C)C)CC(NC(=O)OC(C)(C)C)C(OC3OC(CNC(=O)OC(C)(C)C)C(O)C(O)C3NC(=O)OC(C)(C)C)C2O)C(O)C(NC(=O)OC(C)(C)C)C1O (stereo not drawn) | 2 (≈ 1.92 µM) | 4 (≈ 3.84 µM) | 2 (≈ 1.92 µM) | 1 (≈ 0.959 µM) | 4 (≈ 3.84 µM) | > 64 | 0.25 (≈ 0.24 µM) | 8 (≈ 7.68 µM) | > 64 | 0.25 (≈ 0.24 µM) | 1 (≈ 0.959 µM) | 1 (≈ 0.959 µM) | 8 (≈ 7.68 µM) |  |
| NC[C@H]1O[C@H](O[C@H]2[C@H](O)[C@@H](O[C@H]3O[C@H](CO)[C@@H](O)[C@H](N)[C@H]3O)[C@H](N)C[C@@H]2N)[C@H](N)[C@@H](O)[C@@H]1O [BEKANAMYCIN] | 0.25 (≈ 0.517 µM) | 0.5 (≈ 1.03 µM) | 1 (≈ 2.07 µM) | 0.5 (≈ 1.03 µM) | 0.5 (≈ 1.03 µM) | 32 (≈ 66.2 µM) | 0.25 (≈ 0.517 µM) | 1 (≈ 2.07 µM) | 1 (≈ 2.07 µM) | 0.25 (≈ 0.517 µM) | 0.5 (≈ 1.03 µM) | 0.25 (≈ 0.517 µM) | 16 (≈ 33.1 µM) | 1 (≈ 2.07 µM) |
| CC(=O)N(C)CC1OC(OC2C(NC(=O)OC(C)(C)C)CC(NC(=O)OC(C)(C)C)C(OC3OC(CNC(=O)OC(C)(C)C)C(O)C(O)C3NC(=O)OC(C)(C)C)C2O)C(O)C(NC(=O)OC(C)(C)C)C1O (stereo not drawn) | 8 (≈ 7.7 µM) | 32 (≈ 30.8 µM) | 32 (≈ 30.8 µM) | 4 (≈ 3.85 µM) | 32 (≈ 30.8 µM) | > 64 | 1 (≈ 0.962 µM) | 64 (≈ 61.6 µM) | > 64 | 2 (≈ 1.92 µM) | 8 (≈ 7.7 µM) | 8 (≈ 7.7 µM) | > 64 |  |
| CCCCCC(=O)N(CCCC)CC1OC(OC2C(NC(=O)OC(C)(C)C)CC(NC(=O)OC(C)(C)C)C(OC3OC(CNC(=O)OC(C)(C)C)C(O)C(O)C3NC(=O)OC(C)(C)C)C2O)C(O)C(NC(=O)OC(C)(C)C)C1O (stereo not drawn) | > 64 | > 64 | > 64 | > 64 | > 64 | > 64 | 32 (≈ 28.1 µM) | > 64 | > 64 | > 64 | > 64 | > 64 | > 64 |  |
